High-throughput results: PubChem BioAssay, Johns Hopkins Ion Channel Center
This is a sample that favours compounds with a hit; in the whole collection about 3.5% have one here.
MrgX1 agonist – human MrgX1 receptor agonism, primary screen. Q96LB2. MrgX1-HEK293 cells, Fluo-4 calcium fluorescence, agonist mode; stronger effect = higher value. B-score at 10 µM. actives 0.44% (n = 310,000). AID 588627;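 active = calcium response B-score plate-corrected fluorescence ratio at least 3 library SD, with starting fluorescence B-score inside 5 SD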
Target sequence (Q96LB2 whole entry, looked up): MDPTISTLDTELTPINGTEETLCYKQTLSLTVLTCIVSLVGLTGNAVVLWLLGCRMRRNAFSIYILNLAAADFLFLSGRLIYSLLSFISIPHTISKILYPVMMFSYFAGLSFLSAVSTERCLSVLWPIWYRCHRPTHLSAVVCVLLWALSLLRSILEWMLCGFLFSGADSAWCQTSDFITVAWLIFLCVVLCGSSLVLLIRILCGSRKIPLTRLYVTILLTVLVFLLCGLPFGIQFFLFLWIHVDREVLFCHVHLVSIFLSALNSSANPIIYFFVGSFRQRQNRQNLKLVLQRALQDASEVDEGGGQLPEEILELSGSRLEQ
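Material – MrgX1-expressing HEK293 cells · Input – 15,000 cells seeded per well · Dosing – compound as first of three additions · Times – overnight seeding, then 1 h dark dye loading · Measured by – kinetic Fluo-4 NW fluorescence of intracellular calcium · Read-out – B-scored fluorescence response ratio · Benchmarks – positive and negative control wells on each plate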
MrgX1 antag – human MrgX1 receptor antagonism, primary screen | MRGX1-HEK293 calcium flux, Fluo-4, BAM8-22 antagonism; stronger effect = lower value | B-score at 10 µM | actives 1.3% (n = 310,000);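 active = calcium-response B-score plate-corrected more than 3 library SD below zero, starting fluorescence within 5 deviations, no agonist response on first addition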;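 note: peak minus trough fluorescence over baseline after final BAM8-22 challenge near maximal dose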
RGS4 pot – RGS4 potentiation or activation. HEK293 M3R/inducible RGS4, carbachol calcium flux Fluo4; stronger effect = lower value. B-score at 10 µM. actives 0.92% (n = 310,000);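 active = B-score of the integrated calcium signal more than 4 SD below the library mean, with starting fluorescence not abnormally high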;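 note: negative B-score means reduced calcium response which marks RGS4 activation or potentiation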
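Material: Inducible-RGS4 HEK293 cells carrying M3 receptor; also added: carbachol at ECmax as muscarinic agonist stimulus; incubation: compound preincubation 20 min at room temperature before agonist; signal: Fluo4-AM (2 µM) calcium-flux fluorescence, kinetic read; measure: integrated calcium ratio converted to B score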
RGS4 block – human RGS4 inhibition | P49798 | AID 463165 | actives 0.45% (n = 310,000) | B-score at 10 µM | HEK293 M3R/RGS4 inducible, Fluo-4 calcium flux; stronger effect = higher value; triggered by carbachol at its EC20;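 active = B-score, a plate-corrected calcium signal, over three deviations above library mean, with baseline fluorescence within five deviations of library mean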;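 note: RGS4 expression induced by doxycycline in cells with stable M3 receptor; B-score is computed from the integrated fluorescence ratio over baseline after carbachol; higher B-score means a larger calcium signal and so more RGS4 inhibition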
Target sequence (P49798 whole entry, looked up): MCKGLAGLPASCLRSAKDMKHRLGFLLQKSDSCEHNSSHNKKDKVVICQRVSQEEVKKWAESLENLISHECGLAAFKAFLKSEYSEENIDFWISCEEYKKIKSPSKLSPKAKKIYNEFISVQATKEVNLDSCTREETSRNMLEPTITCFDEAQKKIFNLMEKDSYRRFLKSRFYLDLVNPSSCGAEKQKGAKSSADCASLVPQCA
MrgX1 PAM – allosterically activates human MrgX1 receptor signaling | Q96LB2 | MrgX1-HEK293, Fluo-4 calcium flux, FDSS; stronger effect = higher value | B-score at 10 µM | actives 0.63% (n = 310,000);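 active = plate-corrected calcium response at least 3 library SD above typical, normal starting fluorescence, not activating the receptor alone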;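 note: compound read alongside a low EC10 to EC30 dose of BAM8-22 agonist; peak minus trough fluorescence over baseline measured at the second addition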
MrgX1 allo conf – reconfirmed allosteric activator of human MrgX1 receptor. MrgX1-HEK293, Fluo-4 calcium fluorescence, FDSS. shares compounds with MrgX1 PAM. actives 13% (n = 1,200). activation (ratio percentage), % at 10 µM. AID 602413;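 active = ratio at least 3 SD above the weak peptide control, stable starting fluorescence, no direct agonism earlier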;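 note: compound followed by low BAM8-22 agonist challenge near EC20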
MrgX1 antag conf – confirmation of human MrgX1 receptor antagonists | shares compounds with MrgX1 antag | MrgX1-HEK293, BAM8-22 calcium flux, Fluo-4; stronger effect = lower value | remaining BAM8-22 calcium response % of control (stronger effect = lower value), % at 10 µM | actives 19% (n = 2,300);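 active = remaining agonist calcium response no higher than 100% minus 3 SD of agonist-only control wells, with starting fluorescence near control levels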;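 note: agonist BAM8-22 given at a near maximal EC90 to ECmax level; peak minus minimum fluorescence divided by baseline after agonist addition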
HEK293 Ca flux – counter-screen for MrgX1 antagonists: effect in parental HEK293 cells | shares compounds with MrgX1 antag | Fluo-4 calcium fluorescence, FDSS | fluorescence ratio F(max-min)/F0 at 10 µM | actives 2% (n = 4,000);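 active = duplicate-averaged calcium fluorescence ratio at least three times the standard deviation of buffer wells, a nonspecific response in parental cells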
HEK293 Ca counter – counter-screen for MrgX1 allosteric activators: effect in parental HEK293 cells; shares compounds with MrgX1 antag; parental HEK293 calcium flux, Fluo-4 fluorescence ratio; stronger effect = higher value; fluorescence ratio F(max-min)/F0 at 10 µM; actives 0.4% (n = 4,000); AID 624114;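 active = calcium fluorescence ratio, averaged over duplicates, at least 3 SD of the buffer-well ratio, meaning a nonspecific response in receptor-free cells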;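 note: untransfected parental HEK293 lacking MrgX1 used as counterscreen for MrgX1 allosteric activators; fluorescence change taken during the second addition on a kinetic imager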
HEK293 Ca cntr2 – MrgX1 activator counter-screen hit in parental HEK293 cells. Fluo-4 calcium fluorescence (FDSS); stronger effect = higher value. fluorescence ratio F(max-min)/F0 at 10 µM. actives 8.7% (n = 4,000). AID 624115. shares compounds with MrgX1 antag;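 active = calcium fluorescence ratio at least three times the spread of buffer wells, meaning a non-specific response in parental cells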
Numbers without * were called inactive; i = inactive; x = no result given.

SMILES | MrgX1 agonist | MrgX1 antag | RGS4 pot | RGS4 block | MrgX1 PAM | MrgX1 allo conf | HEK293 Ca flux | HEK293 Ca counter | HEK293 Ca cntr2 | others
CSC1=NSC2=NC(=O)/C(=C\c3ccc(OC(=O)c4ccco4)cc3)C(=N)N12 | i | i | i | i | 41* | i | i | i | i
Cc1ccc(-c2csc(NC(=O)c3cccc(C)c3)c2C(=O)O)cc1 | i | i | i | i | 6.6* | i | i | i | i
Cc1ccccc1NC(=O)C12CC3CCC1(C)C3(C)CO2 (stereo not drawn) | i | i | i | i | 6.9* | i | i | i | i
Cc1nn(C)c(Nc2ccc(Br)cc2)c1Br | i | i | i | i | 8.2* | i | i | i | i
O=C(Nc1ccccc1F)Oc1cccc(OC(=O)Nc2ccccc2F)c1 | i | i | i | i | 7.5* | i | i | i | i
Cc1ccc(Nc2cc(C)c3ccc(O)cc3n2)cc1C | i | i | i | i | 10* | i | i | i | i
Cc1cc(Cl)ccc1OC(C)C(=O)Nc1ccc(S(=O)(=O)Nc2cnc3ccccc3n2)cc1 (stereo not drawn) | i | -6.7* | i | i | 7.6* | i | i | i | i | MrgX1 antag conf=81%*
Cc1cccc(Oc2ncnc3oc(-c4ccccc4)cc23)c1C | i | i | i | i | 12* | 7.6%* | i | i | i
CC1CCCC(C)N1C(=O)c1cc(-c2ccc3c(c2)OCO3)on1 (stereo not drawn) | i | i | i | i | 11* | i | i | i | i
O=C(CCNS(=O)(=O)c1ccccc1)N1CCN(C(c2ccccc2)c2ccccc2)CC1 | i | i | i | i | i | x | x | x | x
CCn1c(=S)[nH]c2cc(C(=O)OC)ccc2c1=O | i | i | i | i | 8.1* | i | i | i | i
CS(=O)(=O)c1ccc(C(=O)OCC(=O)N2CCCc3ccccc32)cc1 | i | -7.3* | i | i | i | x | i | i | i | MrgX1 antag conf=85%*
CCOc1nc2cnccc2n(CC(=O)Nc2cccc(C)c2)c1=O | i | i | i | i | i | x | x | x | x
CCCc1cc(=O)oc2cc(C)cc(OCC(=O)NC(Cc3ccc(Cl)cc3)C(=O)O)c12 (stereo not drawn) | i | i | i | i | i | x | x | x | x
CCN1CCN(S(=O)(=O)c2ccc(C(=O)Nc3sc4c(c3C(N)=O)CCN(CC)C4)cc2)CC1 | i | -9.4* | i | i | i | x | i | i | i | MrgX1 antag conf=i
CCC(=O)NC1(C(F)(F)F)C(=O)Nc2c1c(=O)[nH]c(=O)n2CC(C)C (stereo not drawn) | i | i | i | i | i | x | x | x | x
Cn1cccc1/C=C(/C#N)c1ccc(F)cc1 | i | i | i | i | i | x | x | x | x
CSc1ncccc1C(=O)NCc1ccc(C)cc1 | i | i | i | i | i | x | x | x | x
CC(C)(C)Sc1ccc2nc3c(n2c1)CCCC3 | i | i | i | i | 16* | i | i | i | i
Brc1ccc(/C=N/Nc2ccc3ccccc3n2)cc1 | i | i | i | i | i | x | x | x | x
COc1cc(/C=C(/C#N)C(=O)NCc2ccccc2)cc(OC)c1OC | i | i | i | i | 36* | i | i | i | i
COc1ccc(S(=O)(=O)n2nc(OC(=O)c3ccccc3Br)cc2N)cc1 | i | i | i | i | 10* | 32%* | i | i | i
CC(OC(=O)c1nsc(Cl)c1Cl)C(=O)NCCc1ccccc1 (stereo not drawn) | i | i | i | i | i | x | x | x | x
CCOc1ccc(/C=C2\SC(=S)NC2=O)cc1OC | i | i | i | i | i | x | x | x | x
Cc1c2cnn(CC(=O)N3CCOCC3)c(=O)c2c(C)n1Cc1ccccc1F | i | i | i | i | i | x | x | x | x
SMILES | MrgX1 agonist | MrgX1 antag | RGS4 pot | RGS4 block | MrgX1 PAM | MrgX1 allo conf | HEK293 Ca flux | HEK293 Ca counter | HEK293 Ca cntr2 | others
CC(C)(C)NC(=O)CN(C(=O)CNS(=O)(=O)c1ccc(Cl)cc1)c1ccc2c(c1)OCCO2 | i | i | i | i | i | x | x | x | x
CCOC(=O)c1ccc(NC(=O)C2CC3CCC2C3)cc1 (stereo not drawn) | i | i | i | i | 7.5* | i | i | i | i
CC(=O)c1cc(CC=C(C)C)c(O)cc1O | i | i | i | i | 9.9* | i | i | i | i
COc1ccc(C(=O)NC(CCSC)C(=O)N2CCCCCC2)cc1 (stereo not drawn) | i | i | i | i | i | x | x | x | x
c1cncc(CNc2nc(-c3cccnc3)nc3ccccc23)c1 | i | i | i | i | i | x | x | x | x
COC1(c2cc(-c3ccccc3)nc(N)n2)CCCCC1 | i | i | i | i | 31* | 28%* | i | i | i
Cc1ccc(-c2nn(-c3ccccc3)cc2CO)cc1 | i | i | i | i | 38* | 6.8%* | i | i | i
COc1cc(O)ccc1C(=O)CCc1ccc(O)cc1 | i | i | i | i | i | x | x | x | x
COc1cc(-c2noc(C)c2/C=C/c2ccc(C(=O)O)cc2)cc(OC)c1OC | i | i | i | i | i | x | x | x | x
CC(C)S(=O)(=O)C1=NSC2=NC(=O)/C(=C\c3ccc(OC(=O)c4ccco4)cc3)C(=N)N21 | i | i | i | i | 35* | i | i | i | i
Cc1ccc(NC(=O)CCc2c[nH]c3ccccc23)nc1 | i | i | i | i | i | x | x | x | x
O=C(c1ccccc1Cl)N1N=C(c2cccs2)CC1c1cccc(O)c1 (stereo not drawn) | i | i | i | i | i | x | x | x | x
O=C(c1ccc(N2CCN(C3CC(=O)N(Cc4cccs4)C3=O)CC2)cc1)c1cccnc1 (stereo not drawn) | i | -5.1* | i | i | 9* | 3.0%* | i | i | i | MrgX1 antag conf=84%*
O=C(Nc1ccc(Cl)cc1)[C@@H]1[C@@H]2C(=O)N(c3ccc(Cl)cc3)C(=O)[C@@H]2[C@H]2C=CC=NN21 | i | i | i | i | i | x | x | x | x
CCCCn1c(N)c(N(CC(C)C)C(=O)c2ccc(Cl)c(S(=O)(=O)N3CCCC3)c2)c(=O)[nH]c1=O | i | i | i | i | i | x | x | x | x
c1ccc(-n2nnnc2Cc2nnnn2-c2ccccc2)cc1 | i | i | i | i | i | x | x | x | x
